Screening data deposited in PubChem BioAssay by The Scripps Research Institute Molecular Screening Center.
M5 PAM – CHRM5 positive allosteric modulation; P08912; 0.3% of 360,000 active; CHO-K1 hM5, Fluo-8 calcium, ACh EC20 PAM; 0% = ACh EC20, 100% = ACh EC100; activation, % at 3 µM;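 active = activation above the run cutoff, the mean activation of all test compounds plus 3 SD, cut at about 18% in these data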
Target sequence (P08912 whole entry, looked up): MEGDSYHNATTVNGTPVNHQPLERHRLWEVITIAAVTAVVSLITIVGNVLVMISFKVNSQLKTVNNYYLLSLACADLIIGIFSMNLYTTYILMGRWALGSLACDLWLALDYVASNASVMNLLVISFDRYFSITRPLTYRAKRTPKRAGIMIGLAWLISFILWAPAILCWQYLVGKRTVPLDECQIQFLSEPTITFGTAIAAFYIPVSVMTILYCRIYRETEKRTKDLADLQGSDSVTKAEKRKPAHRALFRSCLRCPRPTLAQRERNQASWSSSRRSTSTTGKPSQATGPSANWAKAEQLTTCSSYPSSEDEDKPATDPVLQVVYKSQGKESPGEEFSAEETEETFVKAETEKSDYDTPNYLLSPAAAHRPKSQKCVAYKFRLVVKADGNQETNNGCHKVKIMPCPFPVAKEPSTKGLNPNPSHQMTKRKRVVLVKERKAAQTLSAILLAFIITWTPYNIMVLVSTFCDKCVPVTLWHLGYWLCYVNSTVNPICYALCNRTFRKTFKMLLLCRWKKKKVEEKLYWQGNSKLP
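Test system: CHO-K1 hM5 cells / Doses: single-point, 3 µM nominal / Times: Post-acetylcholine fluorescence recording 140 s / Technique: Fluo-8 calcium fluorescence / Measure: Max/basal fluorescence ratio as % of EC20–EC100 ACh window / Benchmarks: low control EC20 acetylcholine (0%), high control EC100 acetylcholine (100%) / Replicates: one well per compound, no replicates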
CHRM5 antagonist – blocks acetylcholine activation of human M5 receptor. P08912. CHO-hM5 cells, Fluo-8 calcium fluorescence, ACh EC80. inhibition, % at 3 µM. 0.59% of 360,000 active. AID 624040;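 active = inhibition above a per-plate cutoff, the mean of that plate's test compounds plus 3 SD, cut at about 27% in these data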;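 note: 0% = acetylcholine EC80 with DMSO and 100% = DMSO without agonist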
M4 PAM – positive allosteric modulators of human muscarinic M4 receptor; 0.4% of 360,000 active; P08173; CHO-K1 hM4/Gqi5, Fluo-8 calcium fluorescence, ACh EC20; 0% = ACh EC20, 100% = maximal ACh; activation, % at 3 µM;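 active = activation above its plate's cutoff, the mean activation of sample wells plus 3 SD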
M4 antag – antagonists of human muscarinic M4 receptor (CHRM4); CHO-hM4 cells, ACh EC80, Fluo-8 calcium fluorescence; inhibition, % at 3 µM; 0.73% of 360,000 active;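 active = inhibition above its plate's cutoff, the mean inhibition of sample wells plus 3 SD, cut at about 27% in these data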;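 note: 0% = acetylcholine EC80 with DMSO and 100% = DMSO without agonist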
M5 ag – CHRM5 agonism in calcium assay | activation, % at 3 µM | CHO-K1 hM5 cells, Fluo-8 calcium fluorescence; 0% DMSO wells, 100% maximal acetylcholine response | 0.19% of 360,000 active | P08912;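 active = activation above the run's mean over test compounds plus 3 SD, cut at about 23% in these data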;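 note: signal is peak over basal fluorescence ratio across the kinetic read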
CHRM4 agonist – agonists of human muscarinic M4 receptor (CHRM4); P08173; CHO-K1 hM4/Gqi5, Fluo-8 calcium fluorescence; vehicle 0%, full acetylcholine response 100%; activation, % at 3 µM; 0.14% of 360,000 active; AID 624127;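 active = activation above the run mean over all test wells plus 3 SD, cut at about 32% in these data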;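 note: peak over basal fluorescence ratio per well then scaled between controls; 0% = DMSO wells and 100% = acetylcholine at EC100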
* hit, by the source's call. Hits are enriched below; roughly 1.8% of the tested compounds scored in any of these assays.

SMILES | M5 PAM | CHRM5 antagonist | M4 PAM | M4 antag | M5 ag | CHRM4 agonist
CCOC(=O)C=C1CCN(c2ncc(C(F)(F)F)cc2Cl)CC1 | -6 | 5 | -3 | -4 | 0 | 0
CC[n+]1c(/C=C2\Sc3ccccc3N2C)ccc2cccc(C)c21 | -14 | 38* | -9 | 26 | 3 | 8
CC12CCC(=O)C=C1CCC1C2CCC2(C)C(c3csc(N)n3)CCC12 (configuration not stated) | -35 | 19 | -15 | 47* | -4 | 19
Cc1ccc2c(c1)N(C(=O)CCC(=O)N1CCN(c3ccccn3)CC1)CC(C)O2 (configuration not stated) | -5 | 4 | -5 | 3 | 0 | 3
Cc1cccc2c1c1ccc3c(c1n2C)C(=O)C=CC3=O | 3 | 0 | 3 | -4 | -3 | 2
Nc1ccc(CN2CCCCCC2)cc1 | 38* | 3 | -1 | -2 | -11 | 1
Nc1c(Br)cc2oc(-c3ccccc3)nc2c1Br | 2 | -11 | 20 | -7 | -2 | 0
COc1ccc(OC)c(CCNC(=O)CN2C(=O)CCSc3ccccc32)c1 | 0 | 2 | 1 | -2 | -4 | 1
COc1cc(C2NC(=O)NC(O)(C(F)(F)F)C2C(=O)c2cccs2)ccc1O (configuration not stated) | -1 | 4 | 0 | 7 | 0 | 1
CCN(CC)c1ccc(/C=C/C(=O)C2C(=O)C=C(C)OC2=O)cc1 (configuration not stated) | -28 | 42* | -21 | 21 | 184* | 49*
C/C=C\C(=O)Nc1cccc(C2=NOC3(C2)C[C@@H](C(N)=O)N(C(=O)c2ccc(Cl)cc2)C3)c1 (some centres not stated) | 19* | 1 | 7 | -6 | -2 | 1
C1CCN(Cc2nnnn2CC2CCCO2)CC1 (configuration not stated) | 3 | -2 | 4 | 4 | -1 | 1
c1coc(Cn2c(SCc3nc4ccccc4[nH]3)nnc2-c2cnccn2)c1 | -6 | 3 | -1 | 6 | 1 | 3
CCC(C)(C)c1ccc(OCCCC[n+]2cccc(C)c2)c(C(C)(C)CC)c1 | -21 | 28* | -17 | 47* | -10 | 2
COc1ccc(NC(=O)CSc2nccn2Cc2ccc(F)cc2)cc1 | 1 | 4 | 18 | 7 | -1 | 1
O=C(COc1ccc(-c2ccccc2)cc1)NNC(=O)Nc1ccc(F)cc1F | 43* | 19 | 0 | 8 | 3 | 0
Cc1cccc(NS(=O)(=O)c2ccc(C(=O)NCC(c3ccco3)N3CCCCC3)cc2)c1C (configuration not stated) | 0 | -8 | -9 | 4 | -2 | 11
C=C(C)CSc1nncn1/N=C/c1ccc(OC)cc1 | 1 | -8 | 30* | 6 | 7 | 2
CC(C)(C)c1ccc(C(CC(=O)O)NC(=O)Cc2ccc(Cl)cc2)cc1 (configuration not stated) | 4 | 1 | 5 | -3 | -2 | 0
Cc1cc(C(C)(C)C)cc(C)c1C[n+]1ccc2ccccc2c1 | -5 | 12 | -13 | 29* | -8 | 0
O=C(NCCc1c[nH]c2ccccc12)C(=O)Nc1cc2c3c(c1)CC(=O)N3CCC2 | -7 | 9 | -1 | 0 | 4 | 9
COC(=O)C1=CN(c2ccc(OC)cc2)C=C(C(=O)OC)C1c1ccc([N+](=O)[O-])cc1 | 11 | -3 | 20* | -9 | -7 | 0
O=C(Nc1ccccc1)Nc1ccc2nnsc2c1 | -35 | 44* | -56 | 30* | 6 | 27
C=CCNC(=O)c1oc2ccc(S(=O)(=O)N3CCC4(CC3)OCCO4)cc2c1C | -1 | -12 | 4 | -3 | 1 | 3
O=C(Nc1ccc(N2CCOCC2)cc1)Nc1ccc(Cl)c(Cl)c1 | -24 | 39* | -18 | 48* | 15 | 43*
SMILES | M5 PAM | CHRM5 antagonist | M4 PAM | M4 antag | M5 ag | CHRM4 agonist
N#CCCn1cc(/C=N/O)c(-c2cccc([N+](=O)[O-])c2)n1 | -15 | 47* | 4 | 8 | -11 | 1
CC(=O)Nc1ccc(Sc2ncccc2C(=O)Nc2ccc(F)cc2)cn1 | -14 | 15 | -26 | 26 | 50* | 94*
Cc1csc2c(=O)n(CCO)c(=O)[nH]c12 | 10 | 2 | -1 | 12 | 1 | 1
CCOC(=O)Nc1nnc(Cc2ccc(Cl)c(Cl)c2)s1 | 1 | 9 | 22* | -9 | 1 | 2
COc1ccc(C(=O)/C=C2/C(=O)Nc3ccccc32)cc1OC | 5 | 3 | -8 | -13 | 8 | 6
CCN(CC)CCNc1nc2c(c(=O)[nH]c(=O)n2C)n1CC(O)COc1ccc(Cl)cc1Cl (configuration not stated) | 3 | 4 | -6 | 11 | -6 | 0
Cc1ccccc1N(Cc1nnc2n1CCCCC2)C(=O)Nc1ccccc1 | 3 | -8 | 27* | -14 | -2 | 0
Oc1[nH]c2ccccc2c1N=Nc1ccccn1 | 1 | 11 | 7 | -8 | 3 | 1
Cc1ccc(C)c(S(=O)(=O)N2CCN(C(=O)CCC(=O)c3cc(C)sc3C)CC2)c1 | -4 | 2 | -7 | 1 | -5 | 8
CCN(CC(=O)Nc1c(F)cccc1F)C(=O)/C=C/c1cn(Cc2ccccc2)nc1-c1cccnc1 | -6 | 27* | 1 | 7 | -3 | 2
CC(/C=N/NC(=O)Cn1nccc1C)=C\c1ccc(C(C)C)cc1 | 1 | -3 | -6 | 30* | -3 | -1
O=C(Nc1ccc(Cl)cc1)C1Cc2c(-c3ccccc3Oc3ccccc3)ccnc2O1 (configuration not stated) | -5 | 2 | -7 | 0 | 1 | 0
Cc1cccc(OCc2nnc(SCC(=O)Nc3ccc(N4CCOCC4)cc3)o2)c1 | -3 | 17 | -5 | 6 | -2 | 1
CC1=NN(c2ccccc2)C(=O)/C1=C\C=C1/N(C)c2ccccc2C1(C)C | -16 | 18 | -10 | -4 | 36* | 25
CC(C)C[C@H](NC(=O)OC(C)(C)C)C(=O)N1CCC(C(=O)N[C@@H](Cc2c[nH]c3ccccc23)C(=O)O)CC1 | 4 | 3 | 4 | -1 | -3 | 2
O=C(c1ccc(CSc2nc3ccncc3[nH]2)cc1)N1CCN(c2cccc(Cl)c2)CC1 | -19 | 35* | -12 | 10 | 6 | 19
CCC1(c2ccc(F)cc2)NC(=O)N(CC(=O)Nc2ccccc2Cl)C1=O (configuration not stated) | -10 | -9 | -4 | 7 | 33* | 18
CCN(CC)CCNC(=O)c1ccc(NC(=O)c2c(C)nn(-c3ccc(F)cc3)c2Cl)cc1 | -16 | 49* | -21 | 41* | -5 | 7
C[C@H](NC(=O)c1ccccc1Cl)C(=O)Nc1ccccc1F | 0 | 11 | -21 | 75* | -2 | -5
COC(=O)N/N=C/c1ccc([N+](=O)[O-])o1 | 10 | -13 | 30* | 14 | 2 | 1
